Our source for the EC50 and Ki values is BindingDB's records for doi:10.1021/acs.jmedchem.7b00976 (Leipzig University, 2017).

Molecules are shown by their SMILES.

The target of assay [1] is T1, Neuropeptide Y receptor type 2 (Homo sapiens, UniProt P49146).
T1 sequence (P49146 whole entry): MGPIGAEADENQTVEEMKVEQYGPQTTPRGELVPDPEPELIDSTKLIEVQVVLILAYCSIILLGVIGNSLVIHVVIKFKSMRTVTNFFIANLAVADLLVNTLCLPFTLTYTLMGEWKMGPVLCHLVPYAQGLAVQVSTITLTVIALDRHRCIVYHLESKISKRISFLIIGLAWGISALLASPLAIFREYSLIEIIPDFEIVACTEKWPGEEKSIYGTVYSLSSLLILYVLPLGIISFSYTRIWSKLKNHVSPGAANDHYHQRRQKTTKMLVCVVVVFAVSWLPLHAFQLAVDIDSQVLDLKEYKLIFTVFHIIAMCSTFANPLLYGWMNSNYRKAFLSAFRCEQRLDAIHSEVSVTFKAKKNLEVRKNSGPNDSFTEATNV
Nature of the assay: ASSAY_NAME: ChEMBL_1668994 (CHEMBL4018882) DESCRIPTION: Positive allosteric modulation of human C-terminal eYFP-fused human NY2 receptor expressed in African green monkey COS7 cells co-expressing delta6Galphaqi4-myr assessed as potentiation of neuropeptide Y-mediated Ca2+ flux by measuring pancreatic polypeptide EC50 at 30 uM treated at 20 secs post baseline detection followed by addition of …. In general terms: Calcium flux is commonly read through the fluorescence of an indicator in the cells.

Assay [2] concerns the target T2, Neuropeptide Y receptor type 4 (Homo sapiens, UniProt P50391). Briefly: Positive allosteric modulation of human C-terminal eYFP-tagged NY4 receptor expressed in HEK293 cells assessed as potentiation of pancreatic polypeptide-induced arrestin 3 recruitment by measuring pancreatic polypeptide EC50 at 30 uM after 30 mins by BRET assay (Rvb = 5.6 nM).
Assay [3] is described as follows: Positive allosteric modulation of human C-terminal eYFP-tagged NY4 receptor expressed in HEK293 cells assessed as potentiation of neuropeptide Y-induced arrestin 3 recruitment by measuring neuropeptide Y pEC50 at 30 uM after 30 mins by BRET assay (Rvb = 5.9 +/- 0.15 No_unit). On the technique in general: Activated receptors often draw arrestin, which recruitment assays turn into a signal.

Assay [4] in a line: Positive allosteric modulation of human NY4 receptor expressed in African green monkey COS7 cells co-expressing delta6Galphaqi4-myr assessed as potentiation of neuropeptide Y induced-calcium flux by measuring neuropeptide Y EC50 at 30 uM treated at 20 secs post baseline detection followed by addition of neuropeptide Y after 140 secs by Fluo2-.
Assay [5] deals with T2, Neuropeptide Y receptor type 4. Briefly: Positive allosteric modulation of human C-terminal eYFP-tagged NY4 receptor expressed in HEK293 cells assessed as potentiation of pancreatic polypeptide-induced arrestin 3 recruitment by measuring pancreatic polypeptide pEC50 at 30 uM after 30 mins by BRET assay (Rvb = 8.3 +/- 0.12 No_unit).
The nature of assay [6]: Positive allosteric modulation of human NY4 receptor expressed in African green monkey COS7 cells co-expressing delta6Galphaqi4-myr assessed as potentiation of neuropeptide Y induced-calcium flux by measuring neuropeptide Y pEC50 at 30 uM treated at 20 secs post baseline detection followed by addition of neuropeptide Y after 140 secs by Fluo2.
Assay [7] can be described thus: Positive allosteric modulation of human C-terminal eYFP-tagged NY4 receptor expressed in HEK293 cells assessed as potentiation of neuropeptide Y-induced arrestin 3 recruitment by measuring neuropeptide Y EC50 at 30 uM after 30 mins by BRET assay (Rvb = 1380 nM).
The target of assay [8] is T2, Neuropeptide Y receptor type 4. Briefly: Positive allosteric modulation of human NY4 receptor expressed in African green monkey COS7 cells co-expressing delta6Galphaqi4-myr assessed as potentiation of peptide YY induced-calcium flux by measuring peptide YY EC50 at 30 uM treated at 20 secs post baseline detection followed by addition of peptide YY after 140 secs by Fluo2-AM fluorescent dye based-assay (Rvb = 2.6 nM). Put shortly:
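COS7 cells stably co-expressing human Y4R-eYFP fusion and chimeric Δ6Gαqi4-myr, seeded overnight in 96-well format; loaded with 2.4 μM Fluo2-AM in HBSS/20 mM HEPES/probenecid, 60 min at 37 °C. Two-addition FlexStation read (ex 485/em 525 nm): compound or DMSO after 20 s baseline, PYY at 140 s. Response as x-fold over basal, normalized to PP; duplicates, ≥3 independent experiments.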

Assay [9] shares this target. Nature of the assay: Effect on neuropeptide Y-mediated displacement of 125I-pancreatic polypeptide from human C-terminal eYFP-tagged NY4 receptor expressed in HEK293 cell membranes assessed as neuropeptide Y pKi at 30 uM after 5 hrs by scintillation counting (Rvb = 7.9 +/- 0.2 No_unit). (In general: In a radioligand displacement assay an active substance lowers the binding of a labelled ligand.)

The target is the same in assay [10]. Briefly: Positive allosteric modulation of human C-terminal eYFP-tagged NY4 receptor expressed in HEK293 cells assessed as potentiation of peptide YY-induced arrestin 3 recruitment by measuring peptide YY pEC50 at 30 uM after 30 mins by BRET assay (Rvb = 5.8 +/- 0.20 No_unit).
The target is the same in assay [11]. Briefly: ASSAY_NAME: ChEMBL_1668991 (CHEMBL4018879) DESCRIPTION: Positive allosteric modulation of human NY4 receptor expressed in African green monkey COS7 cells co-expressing delta6Galphaqi4-myr assessed as potentiation of pancreatic polypeptide induced-calcium flux by measuring pancreatic polypeptide EC50 at 30 uM treated at 20 secs post baseline detection followed by addition of pancreatic polypeptide ….

Assay [12] is described as follows: Positive allosteric modulation of human NY4 receptor expressed in African green monkey COS7 cells co-expressing delta6Galphaqi4-myr assessed as potentiation of pancreatic polypeptide induced-calcium flux by measuring pancreatic polypeptide pEC50 at 30 uM treated at 20 secs post baseline detection followed by addition of pancreatic polypeptide.
Assay [13] is described as follows: Positive allosteric modulation of human C-terminal eYFP-fused human NY1 receptor expressed in African green monkey COS7 cells co-expressing delta6Galphaqi4-myr assessed as potentiation of neuropeptide Y-mediated Ca2+ flux by measuring […] at 30 uM treated at 20 secs post baseline detection followed by addition of neuro.
Assay [14] concerns the target T2, Neuropeptide Y receptor type 4. Nature of the assay: Effect on peptide YY-mediated displacement of 125I-pancreatic polypeptide from human C-terminal eYFP-tagged NY4 receptor expressed in HEK293 cell membranes assessed as peptide YY pKi at 30 uM after 5 hrs by scintillation counting (Rvb = 8 +/- 0.2 No_unit).
Assay [15] shares this target. Briefly: Positive allosteric modulation of human C-terminal eYFP-tagged NY4 receptor expressed in HEK293 cells assessed as potentiation of peptide YY-induced arrestin 3 recruitment by measuring peptide YY EC50 at 30 uM after 30 mins by BRET assay (Rvb = 1600 nM).
Assay [16] has the same target. Nature of the assay: Positive allosteric modulation of human NY4 receptor expressed in African green monkey COS7 cells co-expressing delta6Galphaqi4-myr assessed as potentiation of peptide YY induced-calcium flux by measuring peptide YY pEC50 at 30 uM treated at 20 secs post baseline detection followed by addition of peptide YY after 140 secs by Fluo2-AM fluorescent dye based-assay (Rvb = 8.6 +/- 0.08 No_unit). Put shortly: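 COS7 cells stably co-expressing Y4R-eYFP and Δ6Gαqi4-myr were seeded overnight. They were loaded with 2.4 μM Fluo2-AM in HBSS/20 mM HEPES/[…] for 60 min at 37 °C, then kept in assay buffer. Fluorescence was read at ex 485/em 525 nm. Compound was added after a 20 s baseline and peptide at 140 s. Response was taken as x-fold over basal, normalized to the DMSO control, and fitted to an operational model of allosterism. Duplicates, at least three independent runs.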

T2 sequence (P50391 whole entry C240R): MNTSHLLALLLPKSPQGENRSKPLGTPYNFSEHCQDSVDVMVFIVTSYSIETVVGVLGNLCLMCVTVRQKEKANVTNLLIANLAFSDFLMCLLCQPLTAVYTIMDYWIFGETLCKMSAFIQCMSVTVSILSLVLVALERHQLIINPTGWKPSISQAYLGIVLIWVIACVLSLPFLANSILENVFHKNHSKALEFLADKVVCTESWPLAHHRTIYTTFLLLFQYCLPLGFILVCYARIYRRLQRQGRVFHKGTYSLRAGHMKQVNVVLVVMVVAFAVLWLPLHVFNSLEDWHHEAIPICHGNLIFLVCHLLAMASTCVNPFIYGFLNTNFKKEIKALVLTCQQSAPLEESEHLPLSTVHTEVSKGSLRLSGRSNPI

As a reminder, the EC50 is the concentration that produces a half-maximal response. Broadly, the Ki is the equilibrium dissociation constant of an inhibitor or competing ligand from its target. For the compound `CC(C)(C)c1ccc(OC2CCCCC2O)cc1` (stereo unspecified), the EC50 in assay [1] was 0.0631 nM; in assay [2], 4.5 nM; in [3], 398 nM; in [4] it was 0.4 nM; in assay [5], 4 nM; in assay [6] it was 0.398 nM. In addition, the EC50 in assay [7] worked out at 443 nM; in [8], 0.5 nM; in assay [10], 794 nM; in assay [11], 0.03 nM; in assay [12], 0.0398 nM; in [13] it was 0.0398 nM. Besides, the EC50 in assay [15] came out at 845 nM; in [16] it was 0.501 nM. Besides, the Ki in assay [9] and in assay [14] was 6.3 nM throughout.
